DNMT1 block: inhibitors of human DNMT1 | P26358 | DNMT1 molecular beacon, Hinp1I cleavage, fluorescence | inhibition (reported as % activation of signal), % at 10 µM | actives 0.83% (n = 360,000); in the data active = inhibition above about 50%
UBC9 SUMO inh: SUMOylation inhibition. HTRF SUMOylation assay, SAE1/SAE2 + UBC9, in vitro. inhibition, % at 35 µM. actives 0.36% (n = 290,000); in the data active = inhibition above about 50%, passing the limit was not always enough
Target sequence (P63279 whole entry, looked up): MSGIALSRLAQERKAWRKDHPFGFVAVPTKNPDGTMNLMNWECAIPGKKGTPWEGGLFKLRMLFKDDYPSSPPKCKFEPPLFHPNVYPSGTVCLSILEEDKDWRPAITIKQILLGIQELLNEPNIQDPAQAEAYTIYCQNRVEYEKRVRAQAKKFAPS
Scp1 inh: inhibitors of human Scp-1 phosphatase; Q9GZU7; Recombinant Scp1, phosphopeptide, malachite green phosphate absorbance; inhibition, % at 20 µM; actives 0.88% (n = 340,000); AID 493091;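 active = inhibition above about 50% at 20 µM, limit read from the data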;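 note: plate controls were DMSO wells with enzyme for no effect and wells lacking enzyme for full effect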
Target sequence (Q9GZU7 76-261 limits assumed): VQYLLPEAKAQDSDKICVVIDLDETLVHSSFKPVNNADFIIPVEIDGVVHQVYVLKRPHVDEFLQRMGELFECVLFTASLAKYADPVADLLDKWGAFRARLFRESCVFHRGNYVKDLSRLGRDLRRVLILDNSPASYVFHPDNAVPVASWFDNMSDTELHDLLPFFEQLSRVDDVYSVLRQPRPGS
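Material: truncated SCP-1 phosphatase (76-261aa) / Buffer or medium: 50 mM Tris acetate pH 5.5, 0.005% Tween-20, 10 mM MgCl2 / Compound dosing: one concentration, 20 µM, with 1.0% DMSO / Incubation: 45 min room-temperature reaction, 5 min colour, 30 min stabiliser / Detection: colorimetric free-phosphate detection, absorbance 630 nm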
SUMO1 PPI mod: modulators of human SUMO1-mediated protein-protein interactions | P63165 | SUMO1 binding to a labelled peptide, TR-FRET, 1 h | inhibition, % at 20 µM | actives 0.33% (n = 360,000); in the data active = inhibition above about 37%
Target sequence (P63165 whole entry, looked up): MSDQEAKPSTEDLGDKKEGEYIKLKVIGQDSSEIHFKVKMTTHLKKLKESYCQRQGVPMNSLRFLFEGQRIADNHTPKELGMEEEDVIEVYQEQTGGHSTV
STEP inh: STEP (human) phosphatase inhibition; P54829; recombinant STEP, OMFP fluorogenic substrate, fluorescence; inhibition, % at 20 µM; actives 0.25% (n = 360,000);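 active = inhibition at 20 µM, scaled per plate between control wells, above about 37%, limit read from the data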;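 note: 0% = DMSO with enzyme and substrate and 100% = substrate only without enzyme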
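Material: STEP (striatal-enriched tyrosine phosphatase) enzyme, cell-free; Compound dosing: 20 µM single dose in 1% DMSO; Technique: fluorescence read at 480 nm ex / 540 nm em; Times: reaction 20 min, ambient temperature; Medium: 50 mM Bis-Tris pH 6.0 with 2.5 mM DTT and 0.005% Tween 20; Also added: OMFP at 25 µM.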
LMPTP block: blocks human LMPTP phosphatase; recombinant LMPTP-A, OMFP fluorogenic substrate, fluorescence intensity; actives 0.22% (n = 360,000); inhibition, % at 20 µM; P24666; AID 651560;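 active = compounds that cut the enzyme signal by at least half of the control window in the single-dose screen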;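 note: plate controls were DMSO wells with enzyme plus substrate for no effect and substrate without enzyme for full effect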
Target sequence (P24666 whole entry, looked up): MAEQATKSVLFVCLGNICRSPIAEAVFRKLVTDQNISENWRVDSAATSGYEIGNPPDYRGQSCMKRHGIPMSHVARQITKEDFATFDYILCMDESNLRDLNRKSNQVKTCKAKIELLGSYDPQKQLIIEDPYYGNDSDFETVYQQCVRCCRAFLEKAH
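Assay system: LMPTP-A phosphatase enzyme | Input: 0.625 nM enzyme | Also added: Fluorogenic phosphatase substrate OMFP at 400 µM final | Compound dosing: One test concentration per compound, 20 µM, with 3% DMSO overall | Schedule: 50 min enzyme reaction at room temperature, protected from light | Signal: Fluorescence intensity | Benchmarks: no-enzyme and uninhibited controls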
The depositor's hits bear a star; . = no result shown; ! = not confirmed by another sample. Most compounds without a hit are left out; they make up all but 1.9% or so of the library.

SMILES	DNMT1 block	UBC9 SUMO inh	Scp1 inh	SUMO1 PPI mod	STEP inh	LMPTP block
O=C(Nc1ccc(N2C(=O)C3C4C=CC(C4)C3C2=O)cc1)Nc1cccnc1 (stereo not drawn)	-1	56*	-7	0	2	-1
Cc1nc(N(C)C2CCCCC2)c2nnn(Cc3ccc(F)cc3)c2n1	4	.	.	7	4	1
CC(=O)Oc1ccc2oc(=O)c3c(c2c1)CCCN3C(=O)CN1CCOCC1	-1	4	-13	-2	0	1
O=C(CSc1nc2ccccc2c(=O)[nH]1)c1ccc(O)c(O)c1	14	18	55*	22	2	18
Oc1ccc2ccccc2c1/C=N/Nc1ccccc1	-27	-14	-17	-3	52*	0
C[C@H](CO)N1C[C@H](C)[C@@H](CN(C)C(=O)Nc2ccc(C(F)(F)F)cc2)Oc2ccc(NC(=O)Nc3ccccc3)cc2C1=O	-18	.	12	5	-2	2
Cc1ccc(S(=O)(=O)NC(=O)C2(C)CCN2C(=O)COc2ccc(Cl)cc2)nc1 (stereo not drawn)	-1	.	.	-2	0	-1
O=C(c1ccc(-c2nnc(Nc3cccc(Cl)c3)c3ccccc23)cc1)N1C[C@H]2C[C@H](C1)c1cccc(=O)n1C2	74*	1	3	7	2	20
CCC(=O)Nc1c(C#N)c2nc3ccccc3nc2n1-c1ccc(C)cc1	4	.	-2	-14	2	0
COC(=O)C1=C(C(=O)OC)[C@@H]2Nc3ccccc3[C@@]23C[C@@H](C(=O)OC)N(C(=O)c2cccs2)C3=N1	8	.	-3	-1	-2	0
CC(=O)Nc1ccc(S(=O)(=O)N(CC(=O)NCC2CCCO2)Cc2ccccc2Cl)cc1 (stereo not drawn)	3	.	.	1	-2	-1
CN(C)CC(C)(C)CNC(=O)CC1C(=O)NCCN1Cc1ccc(-c2ccccc2)cc1 (stereo not drawn)	-4	15	-6	0	-4	0
O=C(NCc1ccccc1)C1=C[C@@H](c2ccc(Br)cc2)C[C@@H](OCCCCO)O1	-8	2	-3	-9	-1	1
Cc1ccc(O)c(N=CC2=C(O)c3ccccc3C2=O)c1	57*	26	-10	15	2	4
CCOC(=O)c1c(C)[nH]c(C(=O)N/N=C/c2cc([N+](=O)[O-])ccc2O)c1C	0	-33	-7	-12	5	65*
CCOC(=O)C1(CCCc2ccccc2)CCN(C(=O)c2cc(C)nn2CC)CC1	-4	6	-5	43*	-1	0
CC1(C)CC(=O)C=C(c2ccccc2-c2ccc(S(C)(=O)=O)cc2)C1=O	-1	.	.	-20	2	-1
CC1(C)CC(=O)C=C(N2CCN(C3=CC(=O)CC(C)(C)C3)CC2)C1	.	11	.	.	.	.
Cc1ccc(NC(=S)NN(C)c2nc(C)cnc2C)cc1	5	-10	-8	40*	-2	-1
COc1ccc(S(=O)(=O)N(C(=O)c2ccco2)c2cc3sc(=O)oc3c3ccccc23)cc1	-5	20	-10	8	1	1
CCSc1nc(C)nc2sc(C)c(C)c12	24	-2	-12	79*	4	1
COc1cc(/C=N/NC(=O)c2cccnc2)ccc1OCC(=O)Nc1ccccc1Cl	35	19	12	86*	19	4
N[C@@H](Cc1cc(I)c(Oc2ccc(O)c(I)c2)c(I)c1)C(=O)O	77*!	10	27	40*!	-3	32
NC(=S)n1[nH]c(-c2ccc([N+](=O)[O-])cc2)c(N=Nc2ccc(Cl)cc2)c1=O	107*	64*	3	87*	4	29
C=CCc1cccc2cc(C(=O)NCc3cccnc3)c(=O)oc12	2	8	-4	-19	1	52*
SMILES	DNMT1 block	UBC9 SUMO inh	Scp1 inh	SUMO1 PPI mod	STEP inh	LMPTP block
CC(C)c1ccc(-c2csc3nc[nH]c(=O)c23)cc1	0	2	-6	6	0	2
CCN(CC)CCOC(=O)c1ccc(N/C=C(/C#N)c2nc(-c3ccc4c(c3)OCO4)cs2)cc1	-67	42	8	65*	86*	22
COc1ccc(C(C)=O)cc1CSc1ccc(S(=O)(=O)N2CCCCC2)cn1	-4	.	-17	-3	1	3
O=C(CSc1ncnc2c1oc1ccccc12)Nc1nc2ccccc2s1	23	-5	-9	-5	1	0
CCN1CCc2nc(N)sc2C1	-2	8	-12	-2	96*	1
CC(=O)c1ccc(NC(=O)c2ccc3nc(-c4ccco4)c(-c4ccco4)nc3c2)cc1	123*	92*	83*	96*	89*	86*
O=C(COC(=O)[C@@H]1CCCN1C(=O)c1cccs1)Nc1cccc([N+](=O)[O-])c1	0	.	-16	-25	2	2
COc1ccc(NC(=O)C2CCN(S(=O)(=O)c3cccc4cccnc34)CC2)cc1	-6	-7	-6	5	-1	0
CCOc1ccc(N2C(=O)c3ccc(C(=O)OCC(=O)N(CC)C4CCS(=O)(=O)C4)cc3C2=O)cc1 (stereo not drawn)	0	54*	8	-25	5	1
O=C(CSc1nnc(CNC(=O)c2ccco2)o1)Nc1cccc(F)c1	-1	8	-3	-6	-2	0
C[C@@H]1NC(=O)c2cc([N+](=O)[O-])cc(I)c2OCC[C@@H](C(N)=O)NC(=O)[C@H](CCCCN)NC1=O	4	-4	-8	-21	2	-2
Cc1ccc(C(=O)O)cc1N1C(=O)c2cccc3c([N+](=O)[O-])ccc(c23)C1=O	60*	24	10	15	1	0
Oc1c(N=Nc2nn[nH]n2)ccc2ccccc12	36	.	.	50*	3	9
COc1cc(/C=C2\SC(=O)N(c3cccc(Cl)c3)C2=O)cc([N+](=O)[O-])c1O	71*	82*	56*	2	98*	82*
CN(C)CCNc1nc(-c2ccccc2F)c2sccc2n1	-3	.	.	-9	-2	1
CC(=O)c1sc(Nc2nc3cc4c(cc3s2)OCO4)nc1C	-3	24	-3	40*	2	4
CCCN1CCN(C(=O)Cn2cnc3sc(C)c(S(=O)(=O)N4CCC(C)CC4)c3c2=O)CC1	16	-2	-6	48*	-2	-1
CC(=O)N1CCN(c2nc(-c3ccco3)c3c(c2C#N)CC(C)(C)SC3)CC1	-8	16	-12	8	3	1
COc1cc(-c2nnc(COC(=O)c3cc(C)no3)o2)cc(OC)c1OC	-3	2	-5	5	1	-1
CCCNC(=O)c1ccc2c(=O)c(O)c(-c3ccc(C)cc3)[nH]c2c1	15	42	-6	-29	1	0
COC(=O)c1cccc(-n2sc3ccccc3c2=O)c1	5	.	95*	-2	2	-2
Cc1cc(C)cc(NC(=O)c2ccc(CNc3c(N4CCCC4)c(=O)c3=O)cc2)c1	-4	14	-4	51*	0	0

High-throughput results (PubChem BioAssay)
